Experimental data reported in ChEMBL document CHEMBL1932971, “Synthesis of uriedo and thiouriedo derivatives of peptide conjugated heterocycles - A new class of promising antimicrobials” (2012).
In brackets after ≈: the same amount, converted by molar mass. Peptide text beside a SMILES is read from it. * marks the point of attachment. Piperazinyl(4-(2,3-Cl2Ph)) = Clc1cccc(N2CCN(*)CC2)c1Cl; Thiocarbamoyl(N-4-ClPh) = S=C(Nc1ccc(Cl)cc1)*; Thiocarbamoyl(N-2-FPh) = Fc1ccccc1NC(=S)*; X1 = Fc1ccc2c(C3CCN(*)CC3)noc2c1

Columns and labels:
Type in all cases: functional
Aspergillus flavus [1] = experiment: Antifungal activity against Aspergillus flavus after 72 hrs by microdilution method
Escherichia coli [2] = experiment: Antibacterial activity against Escherichia coli after 24 hrs by microdilution method
Klebsiella pneumoniae [3] = experiment: Antibacterial activity against Klebsiella pneumoniae at 30 ug/ml after 24 hrs by agar well diffusion method; conditions: read-out: DIZ
Outline: (§1)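 Agar well diffusion. Inocula were grown in nutrient broth at 37 °C for 24 h, then subcultured in nutrient broth at room temperature. Compounds were made as a 1 mg/mL DMSO stock and diluted to 30 µg/mL final. Nutrient agar plates were spread-inoculated and 6 mm wells each got 0.1 mL. Controls were amoxicillin (reference) and DMSO (negative). Incubation was 24 h at 37 °C. Inhibition zone was measured in mm as the mean of three determinations.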

Fusarium oxysporum [4] = experiment: Antifungal activity against Fusarium oxysporum at 30 ug/ml after 72 hrs by agar well diffusion method; conditions: read-out: DIZ
Outline: (§2)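 Fungal well diffusion. Inocula were subcultured in nutrient broth for one day, then spread on solidified medium. Compounds were made as a 1 mg/mL DMSO stock and diluted to 30 µg/mL final. Each 6 mm well got 0.1 mL. Controls were bavistin (reference) and DMSO (negative). Plates stood for 3 days at room temperature. Inhibition zone was measured in mm as the mean of three determinations.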

Staphylococcus aureus [5] = experiment: Antibacterial activity against coagulase-positive Staphylococcus aureus at 30 ug/ml after 24 hrs by agar well diffusion method; conditions: read-out: DIZ; outline: as §1
Xanthomonas oryzae [6] = experiment: Antibacterial activity against Xanthomonas oryzae after 24 hrs by microdilution method
Fusarium oxysporum [7] = experiment: Antifungal activity against Fusarium oxysporum after 72 hrs by microdilution method
Staphylococcus aureus [8] = experiment: Antibacterial activity against coagulase-positive Staphylococcus aureus after 24 hrs by microdilution method
Klebsiella pneumoniae [9] = experiment: Antibacterial activity against Klebsiella pneumoniae after 24 hrs by microdilution method
Xanthomonas oryzae [10] = experiment: Antibacterial activity against Xanthomonas oryzae at 30 ug/ml after 24 hrs by agar well diffusion method; conditions: read-out: DIZ
Aspergillus flavus [11] = experiment: Antifungal activity against Aspergillus flavus at 30 ug/ml after 72 hrs by agar well diffusion method; conditions: read-out: DIZ; outline: as §2
Aspergillus niger [12] = experiment: Antifungal activity against Aspergillus niger at 30 ug/ml after 72 hrs by agar well diffusion method; conditions: read-out: DIZ; outline: as §2
Escherichia coli [13] = experiment: Antibacterial activity against Escherichia coli at 30 ug/ml after 24 hrs by agar well diffusion method; conditions: read-out: DIZ; outline: as §1
Aspergillus niger [14] = experiment: Antifungal activity against Aspergillus niger after 72 hrs by microdilution method

Compound | MIC (Aspergillus flavus [1]) | MIC (Escherichia coli [2]) | zone of inhibition at 30 µg/mL (Klebsiella pneumoniae [3]) | zone of inhibition at 30 µg/mL (Fusarium oxysporum [4]) | zone of inhibition at 30 µg/mL (Staphylococcus aureus [5]) | MIC (Xanthomonas oryzae [6]) | MIC (Fusarium oxysporum [7]) | MIC (Staphylococcus aureus [8]) | MIC (Klebsiella pneumoniae [9]) | zone of inhibition at 30 µg/mL (Xanthomonas oryzae [10]) | zone of inhibition at 30 µg/mL (Aspergillus flavus [11]) | zone of inhibition at 30 µg/mL (Aspergillus niger [12]) | zone of inhibition at 30 µg/mL (Escherichia coli [13]) | MIC (Aspergillus niger [14])
O=C(CNC(=S)Nc1ccccc1F)N[C@@H](Cc1ccccc1)C(=O)NCC(=O)N[C@@H](Cc1ccccc1)C(=O)N1CCC[C@H]1C(=O)N1CCC(c2noc3cc(F)ccc23)CC1 ({Thiocarbamoyl(N-2-FPh)}-GFGFP-X1) | 4.5 µg/mL (≈ 5.12 µM) | 4.75 µg/mL (≈ 5.4 µM) | 37 mm | 40 mm | 36 mm | 4.75 µg/mL (≈ 5.4 µM) | 4 µg/mL (≈ 4.55 µM) | 4 µg/mL (≈ 4.55 µM) | 3 µg/mL (≈ 3.41 µM) | 41 mm | 36 mm | 41 mm | 41 mm | 3 µg/mL (≈ 3.41 µM)
O=C(CNC(=S)Nc1ccccc1F)NCC(=O)N[C@@H](Cc1ccccc1)C(=O)N1CCC[C@H]1C(=O)N1CCC(c2noc3cc(F)ccc23)CC1 ({Thiocarbamoyl(N-2-FPh)}-GGFP-X1) | 12.2 µg/mL (≈ 16.7 µM) | 11.5 µg/mL (≈ 15.7 µM) | 28 mm | 32 mm | 26 mm | 8.5 µg/mL (≈ 11.6 µM) | 13.2 µg/mL (≈ 18.1 µM) | 10.2 µg/mL (≈ 14 µM) | 8.25 µg/mL (≈ 11.3 µM) | 30 mm | 30 mm | 35 mm | 32 mm | 8.5 µg/mL (≈ 11.6 µM)
CC(C)[C@H](NC(=O)CNC(=S)Nc1ccccc1F)C(=O)NCC(=O)N[C@H](C(=O)N1CCC[C@H]1C(=O)N1CCC(c2noc3cc(F)ccc23)CC1)C(C)C ({Thiocarbamoyl(N-2-FPh)}-GVGVP-X1) | 5.5 µg/mL (≈ 7.03 µM) | 7.25 µg/mL (≈ 9.26 µM) | 35 mm | 35 mm | 31 mm | 6.25 µg/mL (≈ 7.98 µM) | 6.75 µg/mL (≈ 8.62 µM) | 6.25 µg/mL (≈ 7.98 µM) | 5 µg/mL (≈ 6.39 µM) | 36 mm | 33 mm | 37 mm | 35 mm | 4.75 µg/mL (≈ 6.07 µM)
O=C(CNC(=S)Nc1ccc(Cl)cc1)NCC(=O)N[C@@H](Cc1ccccc1)C(=O)N1CCC[C@H]1C(=O)N1CCN(c2cccc(Cl)c2Cl)CC1 ({Thiocarbamoyl(N-4-ClPh)}-GGFP-{Piperazinyl(4-(2,3-Cl2Ph))}) | – | – | 25 mm | 30 mm | 23 mm | – | – | – | – | 26 mm | 28 mm | 32 mm | 29 mm | –
CC[C@H](C)[C@H](NC(=O)CNC(=O)CNC(=S)Nc1ccc(Cl)cc1)C(=O)N1CCC[C@H]1C(=O)N1CCC(c2noc3cc(F)ccc23)CC1 ({Thiocarbamoyl(N-4-ClPh)}-GGIP-X1) | – | – | 21 mm | 29 mm | 21 mm | – | – | – | – | 25 mm | 27 mm | 29 mm | 28 mm | –
CC[C@H](C)[C@H](NC(=O)CNC(=O)CNC(=S)Nc1ccc(Cl)cc1)C(=O)N1CCC[C@H]1C(=O)N1CCN(c2cccc(Cl)c2Cl)CC1 ({Thiocarbamoyl(N-4-ClPh)}-GGIP-{Piperazinyl(4-(2,3-Cl2Ph))}) | – | – | 20 mm | 28 mm | 22 mm | – | – | – | – | 24 mm | 26 mm | 28 mm | 27 mm | –
CC1(C)S[C@@H]2[C@H](NC(=O)[C@H](N)c3ccc(O)cc3)C(=O)N2[C@H]1C(=O)O [AMOXICILLIN] | – | 24 µg/mL (≈ 65.7 µM) | 8 mm | – | 8 mm | 19 µg/mL (≈ 52 µM) | – | 23 µg/mL (≈ 62.9 µM) | 20 µg/mL (≈ 54.7 µM) | 9 mm | – | – | 12 mm | –
COC(=O)Nc1nc2ccccc2[nH]1 [CARBENDAZIM] | 26 µg/mL (≈ 136 µM) | – | – | 10 mm | – | – | 25 µg/mL (≈ 131 µM) | – | – | – | 9 mm | 12 mm | – | 22 µg/mL (≈ 115 µM)
